In ChEMBL document CHEMBL1212813, “alpha-Amino-3-hydroxy-5-methyl-4-isoxazolepropionic acid (AMPA) antagonists: from bench to bedside” (J Med Chem, 2010):
In brackets after ≈: the same amount, converted by molar mass.

Legend:
[1] = Displacement of [3H]AMPA from AMPA receptor in rat cortical membrane; assay type: cell membranes
[2] = Displacement of [3H]kainate from kainate receptor in rat cortical membrane; assay type: cell membranes
Glutamate NMDA receptor [3] = test: Inhibition of NMDA receptor glutamate site from rat cortical membrane
Glutamate NMDA receptor [4] = test: Inhibition of NMDA receptor glycine site from rat cortical membrane
Rattus norvegicus [5] = species on record: Rattus norvegicus; test: Selectivity ratio IC50 for rat AMPA receptor to IC50 rat kainate receptor
Rattus norvegicus [6] = test: Neuroprotective effect against middle cerebral artery occlusion-induced focal cerebral ischemia in iv dosed spontaneously hypertensive rat; assay type: functional
Mus musculus [7] = test: Anticonvulsant activity in ip dosed DBA2 mouse assessed as inhibition of sound-induced clonic seizures; assay type: functional
Mus musculus [8] = test: Anticonvulsant activity in po dosed mouse assessed as inhibition of MES-induced tonic seizures; assay type: functional
Summary of the method: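 Mice were dosed orally 2 h before maximal electroshock. The read-out was protection from tonic convulsions, and an ED50 was derived.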

[9] = Solubility of the compound at pH 7.4; assay type: physicochemical; details: buffer
Rattus norvegicus [10] = test: Anticonvulsant activity in po dosed rat assessed as inhibition of MES-induced tonic seizures; assay type: functional
Mus musculus [11] = test: Anticonvulsant activity in ip dosed mouse assessed as inhibition of MES-induced tonic seizures; assay type: functional
[12] = Antagonist activity at AMPA receptor in rat cortical membrane assessed as inhibition of AMPA-induced calcium accumulation; assay type: functional, cell membranes
Mus musculus [13] = test: Anticonvulsant activity in po dosed mouse assessed as inhibition of PTZ-induced seizures; assay type: functional
Homo sapiens = species on record: Homo sapiens; test: Antiepileptic activity in human patient assessed as reduction in refractory partial seizures; assay type: functional; design: scale not given: the % may be the effect or the level left

NS(=O)(=O)c1cccc2c1c([N+](=O)[O-])cc1nc(O)c(O)nc12 [NBQX]
IC50 [1]: 150 nM | IC50 [2]: 4800 nM | IC50 (Glutamate NMDA receptor [3]): > 90000 nM | IC50 (Glutamate NMDA receptor [4]): > 100000 nM | Ratio IC50 (Rattus norvegicus [5]): > 30 | Activity (Rattus norvegicus [6]): 30% | ED50 (Mus musculus [7]): 27.8 mg/kg

Nc1ccncc1 [DALFAMPRIDINE]
ED50 (Mus musculus [8]): 8.4 mg/kg

O=c1[nH]c2cc([N+](=O)[O-])cc(CNCP(=O)(O)O)c2[nH]c1=O
IC50 [1]: 290 nM | IC50 [2]: 4200 nM | IC50 (Glutamate NMDA receptor [3]): 490 nM | IC50 (Glutamate NMDA receptor [4]): 1160 nM | solubility [9]: 6600 µg/mL (≈ 20 mM) | ED50 (Rattus norvegicus [10]): 5 mg/kg

Oc1nc2cc(-n3ccnc3)c(-n3ccnc3)cc2nc1O
Ki [1]: 820 nM

C1CCc2nnnn2CC1 [PENTYLENETETRAZOL]
ED50 (Mus musculus [8]): 16.8 mg/kg

CS(=O)(=O)Nn1c(=O)[nH]c2cc(Cl)ccc2c1=O
ED50 (Mus musculus [11]): 40 mg/kg

CN1CCC[C@H]1c1cccnc1 [NICOTINE]
ED50 (Mus musculus [8]): 22.7 mg/kg

O=C1C[C@@H]2OCC=C3CN4CC[C@]56c7ccccc7N1[C@H]5[C@H]2[C@H]3C[C@H]46 [STRYCHNINE]
ED50 (Mus musculus [8]): 17.4 mg/kg

O=c1[nH]c2cc([N+](=O)[O-])c([N+](=O)[O-])cc2[nH]c1=O [DNQX]
IC50 [1]: 500 nM | IC50 [2]: 2000 nM | IC50 (Glutamate NMDA receptor [3]): 40000 nM | IC50 (Glutamate NMDA receptor [4]): 9500 nM

N#Cc1ccc2nc(O)c(O)nc2c1
Ki [1]: 5000 nM

O=[N+]([O-])c1ccc2nc(O)c(O)nc2c1
Ki [1]: 2000 nM

CN1CCc2cc3c(cc2[C@H]1[C@@H]1OC(=O)c2c1ccc1c2OCO1)OCO3 [BICUCULLINE]
ED50 (Mus musculus [8]): 14.6 mg/kg

N#Cc1ccccc1-c1cc(-c2ccccn2)cn(-c2ccccc2)c1=O [PERAMPANEL]
ED50 (Mus musculus [7]): 0.47 mg/kg | ED50 (Mus musculus [8]): 1.6 mg/kg | IC50 [12]: 93 nM | ED50 (Mus musculus [13]): 0.94 mg/kg | Activity (Homo sapiens): 40%

O=C(O)CCS [MERCAPTOPROPIONIC ACID]
ED50 (Mus musculus [8]): 17.1 mg/kg
